This is an account of results in ChEMBL document CHEMBL4270603, “Computer-aided drug discovery: Novel 3,9-disubstituted eudistomin U derivatives as potent antibacterial agents” (Eur J Med Chem, 2018).

Converted amounts (≈) assume the structure as drawn. The source made the active and inactive calls. No cut-off for these calls is given here. Bounds are passed on as bounds.

Experiment [1] concerns Bacillus cereus. Briefly: Potency index, ratio of ciprofloxacin MIC to test compound MIC for Bacillus cereus CGMCC 1.1846. Format: functional.
Experiment [2] relates to Staphylococcus aureus. Put plainly: Bactericidal activity against Staphylococcus aureus assessed as disruption of bacterial membrane at 1.5625 micromol/l after 1 hr by Hoechst/propidium iodide staining based fluorescence microscopic analysis. The format is functional, organism-based. In a few lines: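 S. aureus cells were incubated with compound for 1 h, then dual-stained with Hoechst and propidium iodide and imaged by fluorescence microscopy, with untreated cells as the control. Hoechst enters intact cells and gives blue fluorescence. PI gives red fluorescence only when the membrane is disrupted. Blue, red and merged channels were compared.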

For experiment [3], the system named is Staphylococcus aureus. Briefly: Antibacterial activity against Staphylococcus aureus CGMCC 1.8721 measured after 12 to 14 hrs. The format is functional. In a few lines: (§1)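 Twofold (double) dilution method for in vitro antibacterial activity, with fosfomycin sodium, ciprofloxacin and propineb as positive controls.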
In experiment [4] the test system is Ralstonia solanacearum. Briefly: Potency index, ratio of propineb MIC to test compound MIC for Ralstonia solanacearum CGMCC 1.12711. The format is functional.
The test system of experiment [5] is Staphylococcus aureus. Briefly: Induction of morphological changes in Staphylococcus aureus assessed as appearance of rough cell surface at 1.5625 micromol/l after 1 hr by scanning electron microscopic analysis. Format: functional, organism-based. In a few lines: (§2)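 Cell-surface morphology of compound-treated S. aureus was imaged by scanning electron microscopy and compared with an untreated blank group.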

Experiment [6] has as its system Ralstonia solanacearum. Put plainly: Antibacterial activity against Ralstonia solanacearum CGMCC 1.12711 measured after 12 to 14 hrs. Format: functional. In a few lines: (§3)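 In vitro double dilution method, run alongside fosfomycin sodium, ciprofloxacin and propineb as positive controls.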
Experiment [7] concerns Bacillus cereus. Put plainly: Antibacterial activity against Bacillus cereus CGMCC 1.1846 measured after 12 to 14 hrs. The format is functional. In a few lines: as §1
Experiment [8] deals with Staphylococcus aureus. Briefly: Induction of morphological changes in Staphylococcus aureus assessed as appearance of irregular cell surface at 1.5625 micromol/l after 1 hr by scanning electron microscopic analysis. The format is functional, organism-based. In a few lines:
as §2

Experiment [9] has as its system Staphylococcus aureus. Put plainly: Induction of morphological changes in Staphylococcus aureus assessed as disruption of cell membrane at 0.5 MIC after 1 hr by transmission electron microscopic analysis. Format: functional, organism-based. The conditions noted are these: 0.5 M. The gist of the method: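 S. aureus cells were exposed to compound for 1 h, then imaged by transmission electron microscopy for cell-membrane boundary integrity, with untreated cells as the comparison.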

In experiment [10] the test system is Staphylococcus aureus. Put plainly: Potency index, ratio of ciprofloxacin MIC to test compound MIC for methicillin-resistant Staphylococcus aureus ATCC 43300. Format: functional.
The next experiment relates to Calf thymus DNA. Put plainly: Binding affinity to calf thymus DNA by isothermal titration calorimetric method. The format is nucleic-acid assay, Bos taurus. The gist of the method: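 DNA was titrated with compound by isothermal titration calorimetry at 298 K. Heat flow was recorded over time, and thermodynamic constants were obtained by fitting to an independent binding model.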
A general note: In ITC the heat of successive injections is recorded.

The subject of experiment [11] is Staphylococcus aureus. Put plainly: Antibacterial activity against methicillin-resistant Staphylococcus aureus ATCC 43300 measured after 12 to 14 hrs. Format: functional. The gist of the method: as §3

In the case of `OCc1cc2c3ccccc3n(Cc3ccc(Br)cc3)c2c(-c2c[nH]c3ccccc23)n1`, the Ratio with Bacillus cereus [1] is 2; with Ralstonia solanacearum [4] it was 16; in the experiment with Staphylococcus aureus [10], 4. The outcome with Staphylococcus aureus [2], in the experiment on Staphylococcus aureus [5], in the experiment with Staphylococcus aureus [8] and in the experiment on Staphylococcus aureus [9] was Active. Moreover, the MIC was 3.12 µM (≈ 1.51 µg/mL) in the experiment on Staphylococcus aureus [3], 1.56 µM (≈ 0.754 µg/mL) with Ralstonia solanacearum [6], 3.12 µM (≈ 1.51 µg/mL) in the experiment on Bacillus cereus [7] and 3.12 µM (≈ 1.51 µg/mL) in the experiment on Staphylococcus aureus [11]. In the experiment with Calf thymus DNA, the Kd came out at 553 nM. For the same molecule, in the experiment with Calf thymus DNA (Bos taurus), the Ka stood at 1.81 ×10⁶ /M.

As for `OCc1cc2c3ccccc3n(Cc3ccc(F)cc3)c2c(-c2c[nH]c3ccccc23)n1`, the Ratio in the experiment on Bacillus cereus [1] amounted to 2; with Staphylococcus aureus [10], 4. Moreover, the MIC against Staphylococcus aureus [3] worked out at 6.25 µM (≈ 2.63 µg/mL); in the experiment with Ralstonia solanacearum [6], 6.25 µM (≈ 2.63 µg/mL); with Bacillus cereus [7] it was 3.12 µM (≈ 1.32 µg/mL); in the experiment on Staphylococcus aureus [11], 3.12 µM (≈ 1.32 µg/mL).

For `Cc1cccc(Cn2c3ccccc3c3cc(CO)nc(-c4c[nH]c5ccccc45)c32)c1`, the Ratio with Bacillus cereus [1] turned out to be 2. In addition, the MIC in the experiment with Staphylococcus aureus [3] amounted to 3.12 µM (≈ 1.3 µg/mL); against Ralstonia solanacearum [6], 3.12 µM (≈ 1.3 µg/mL); in the experiment with Bacillus cereus [7], 3.12 µM (≈ 1.3 µg/mL); in the experiment on Staphylococcus aureus [11], 100 µM (≈ 41.8 µg/mL).

As for `OCc1cc2c3ccccc3n(Cc3cccc(C(F)(F)F)c3)c2c(-c2c[nH]c3ccccc23)n1`, the Ratio with Bacillus cereus [1] is listed as 2. The MIC is 3.12 µM (≈ 1.47 µg/mL) against Staphylococcus aureus [3], 3.12 µM (≈ 1.47 µg/mL) against Ralstonia solanacearum [6], 3.12 µM (≈ 1.47 µg/mL) with Bacillus cereus [7] and 12.5 µM (≈ 5.89 µg/mL) against Staphylococcus aureus [11].

Regarding `COC(=O)c1cc2c3ccccc3n(Cc3ccccc3)c2c(-c2cn(C(C)=O)c3ccccc23)n1`, the MIC against Staphylococcus aureus [3], against Ralstonia solanacearum [6], with Bacillus cereus [7] and against Staphylococcus aureus [11] was more than 100 µM throughout.

Broadly, the MIC is the lowest concentration that inhibits growth of the organism. Read a low MIC as inhibition by little substance. The term Kd denotes a measure of binding affinity in units of concentration. Low readings indicate tighter binding, high ones weaker binding.
